Reference: ChEMBL document CHEMBL4346746, “Inhibition of 3-phosphoglycerate dehydrogenase (PHGDH) by indole amides abrogates de novo serine synthesis in cancer cells” (Bioorg Med Chem Lett, 2019)
One block for each compound: values may come before it. Calls of active or inactive are those of the source. No cut-off for these calls is given here.

Columns and labels:
[1] = biological target: T1, D-3-phosphoglycerate dehydrogenase (Homo sapiens, UniProt O43175); experiment: Inhibition of PHGDH (unknown origin) using 140 nM of PHGDH and 3-PG as substrate incubated for 20 mins in presence of NAD+, PSAT1, PSPH by diaphorase and resazurin dye based fluorescence assay
T1 sequence (O43175 whole entry): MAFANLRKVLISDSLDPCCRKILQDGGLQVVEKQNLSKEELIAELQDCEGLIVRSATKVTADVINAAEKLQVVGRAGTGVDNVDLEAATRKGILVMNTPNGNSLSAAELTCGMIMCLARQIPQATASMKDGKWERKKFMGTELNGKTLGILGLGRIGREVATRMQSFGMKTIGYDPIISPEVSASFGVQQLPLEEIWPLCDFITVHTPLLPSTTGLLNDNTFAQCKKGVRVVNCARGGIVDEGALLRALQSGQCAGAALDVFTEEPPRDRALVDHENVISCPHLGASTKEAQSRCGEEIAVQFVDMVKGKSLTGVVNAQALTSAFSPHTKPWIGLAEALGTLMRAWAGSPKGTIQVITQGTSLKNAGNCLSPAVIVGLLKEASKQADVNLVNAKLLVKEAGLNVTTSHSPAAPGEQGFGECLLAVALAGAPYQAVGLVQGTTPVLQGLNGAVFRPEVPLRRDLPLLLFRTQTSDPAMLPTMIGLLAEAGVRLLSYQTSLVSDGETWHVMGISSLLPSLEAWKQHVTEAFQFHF

[2] = biological target: T2, D-3-phosphoglycerate dehydrogenase (Homo sapiens) (UniProt O43175); experiment: Inhibition of PHGDH-mediated serine synthesis in human Carney cells in serine free medium at 10 uM preincubated for 1 hr followed by 13C6 labelled glucose addition and measured after 2 hrs by LC/MS analysis based 13C6-Glucose tracing assay relative control; type: cell-based
T2 sequence (whole entry): T1 sequence (O43175 whole entry)
In short: (§1)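 Carney cells were pretreated with inhibitor for 1 h in the presence of 12C3-serine, then washed. They were labelled with 13C6-glucose medium for 2 h with inhibitor still present. 13C incorporation into serine was read by LC-MS; 3-PG and pyruvate labelling were also monitored.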

[3] = Effect on 3-PG level in human Carney cells in serine free medium assessed as 13C-labeling of 3-PG at 1 to 40 uM preincubated for 1 hr followed by 13C6 labelled glucose addition and measured after 2 hrs by LC/MS analysis; type: ADME, cell-based
In short: (§2)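 Carney cells were pretreated with inhibitor for 1 h in the presence of 12C3-serine, then washed. They were labeled with 13C6-glucose medium for 2 h with inhibitor still present. Label incorporation into 3-PG and pyruvate was measured by LC-MS, alongside serine labeling as the pathway read-out.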

[4] = Effect on pyruvate level in human Carney cells in serine free medium assessed as 13C-labeling of pyruvate at 1 to 40 uM preincubated for 1 hr followed by 13C6 labelled glucose addition and measured after 2 hrs by LC/MS analysis; type: ADME, cell-based; in short: as §2
[5] = biological target: T2, D-3-phosphoglycerate dehydrogenase (Homo sapiens); experiment: Inhibition of PHGDH-mediated serine synthesis in human Carney cells in serine free medium at 1 to 40 uM preincubated for […] followed by 13C6 labelled glucose addition and measured after 2 hrs by LC/MS analysis based 13C6-Glucose tracing assay relative control; type: cell-based
[6] = biological target: T2, D-3-phosphoglycerate dehydrogenase (Homo sapiens); experiment: Inhibition of PHGDH-mediated serine synthesis in human Carney cells in serine free medium at 40 uM preincubated for 1 hr followed by 13C6 labelled glucose addition and measured after 2 hrs by LC/MS analysis based 13C6-Glucose tracing assay relative control; type: cell-based; in short: as §1
[7] = biological target: T2, D-3-phosphoglycerate dehydrogenase (Homo sapiens); experiment: Inhibition of PHGDH-mediated serine synthesis in human Carney cells in serine free medium preincubated for 1 hr followed by 13C6 labelled glucose addition and measured after 2 hrs by LC/MS analysis based 13C6-Glucose tracing assay relative control; type: cell-based; in short: as §1
[8] = Effect on 3-PG level in human Carney cells in serine free medium assessed as 13C-labeling of 3-PG at 0.1 to 10 uM preincubated for 1 hr followed by 13C6 labelled glucose addition and measured after 2 hrs by LC/MS analysis; type: ADME, cell-based; in short: as §2
[9] = biological target: T2, D-3-phosphoglycerate dehydrogenase (Homo sapiens); experiment: Inhibition of PHGDH-mediated serine synthesis in human Carney cells in serine free medium at 1 uM preincubated for 1 hr followed by 13C6 labelled glucose addition and measured after 2 hrs by LC/MS analysis based 13C6-Glucose tracing assay relative control; type: cell-based; in short: as §1
[10] = biological target: T2, D-3-phosphoglycerate dehydrogenase (Homo sapiens); experiment: Inhibition of PHGDH-mediated serine synthesis in human Carney cells in serine free medium at uM preincubated for 1 hr followed by 13C6 labelled glucose addition and measured after 2 hrs by LC/MS analysis based 13C6-Glucose tracing assay relative control; type: cell-based; details: concentration not given here; in short: as §1
[11] = Effect on pyruvate level in human Carney cells in serine free medium assessed as 13C-labeling of pyruvate at 0.1 to 10 uM preincubated for 1 hr followed by 13C6 labelled glucose addition and measured after 2 hrs by LC/MS analysis; type: ADME, cell-based; in short: as §2
Homo sapiens = species on record: Homo sapiens; experiment: Antiproliferative activity against human Carney cells in serine free medium at 2 uM with media and test compound change for every 2 days and measured every 6 hrs by automated microscopic method; type: functional, cell-based
[12] = biological target: T1, D-3-phosphoglycerate dehydrogenase; experiment: Inhibition of PHGDH (unknown origin)
[13] = biological target: T2, D-3-phosphoglycerate dehydrogenase (Homo sapiens); experiment: Mixed type inhibition of PHGDH (unknown origin) assessed as decrease in substrate Vmax 3-PG as substrate incubated for 20 mins in presence of , PSAT1, PSPH and varying NAD+ by diaphorase and resazurin dye based fluorescence assay
[14] = biological target: T2, D-3-phosphoglycerate dehydrogenase (Homo sapiens); experiment: Mixed type inhibition of PHGDH (unknown origin) assessed as rightward shift in substrate Km using 3-PG as substrate incubated for 20 mins in presence of , PSAT1, PSPH and varying NAD+ by diaphorase and resazurin dye based fluorescence assay
[15] = biological target: T3, Malate dehydrogenase, cytoplasmic (Homo sapiens, UniProt P40925); experiment: Inhibition of recombinant human MDH1 expressed in Escherichia coli using malate as substrate incubated for 30 mins followed by substrate addition
T3 sequence (P40925 whole entry): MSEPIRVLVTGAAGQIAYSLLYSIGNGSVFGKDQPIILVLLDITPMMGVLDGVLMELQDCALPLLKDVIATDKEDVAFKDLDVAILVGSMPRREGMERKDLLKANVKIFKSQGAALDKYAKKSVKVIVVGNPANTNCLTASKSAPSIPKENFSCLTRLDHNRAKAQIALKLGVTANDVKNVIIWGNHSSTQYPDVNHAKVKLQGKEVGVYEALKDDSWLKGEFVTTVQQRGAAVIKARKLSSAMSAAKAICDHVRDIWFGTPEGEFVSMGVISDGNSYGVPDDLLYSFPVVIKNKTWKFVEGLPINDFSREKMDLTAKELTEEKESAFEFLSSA

[16] = biological target: L-lactate dehydrogenase A chain (Homo sapiens, UniProt P00338); experiment: Inhibition of recombinant human LDHA expressed in Escherichia coli using lactate as substrate incubated for 30 mins followed by substrate addition
[17] = biological target: T2, D-3-phosphoglycerate dehydrogenase (Homo sapiens); experiment: Inhibition of PHGDH-mediated serine synthesis in human Carney cells in serine free medium up to 40 uM preincubated for 1 hr followed by 13C6 labelled glucose addition and measured after 2 hrs by LC/MS analysis based 13C6-Glucose tracing assay; type: cell-based; in short: as §1
[18] = biological target: Isocitrate dehydrogenase [NADP] cytoplasmic (Homo sapiens, UniProt O75874); experiment: Inhibition of recombinant human IDH1 expressed in Escherichia coli using isocitrate as substrate incubated for 30 mins followed by substrate addition
[19] = Lipophilicity, log D of the compound at pH 7.4 by HPLC analysis; type: physicochemical; details: buffer
[20] = Apparent permeability across apical to basolateral side in MDCK cells overexpressing MDR1; type: ADME, cell-based, Canis lupus familiaris; details: dog
[21] = Efflux ratio of apparent permeability across basolateral to apical over apical to basolateral side in MDCK cells overexpressing MDR1; type: ADME, cell-based, Canis lupus familiaris; details: dog
[22] = biological target: T1, D-3-phosphoglycerate dehydrogenase; experiment: Inhibition of PHGDH (unknown origin) using 11 nM of PHGDH and 3-PG as substrate incubated for 20 mins in presence of NAD+, PSAT1, PSPH by diaphorase and resazurin dye based fluorescence assay
[23] = Effect on pyruvate level in human Carney cells in serine free medium assessed as 13C-labeling of pyruvate at 0.1 to 20 uM preincubated for 1 hr followed by 13C6 labelled glucose addition and measured after 2 hrs by LC/MS analysis; type: ADME, cell-based; in short: as §2
[24] = Effect on 3-PG level in human Carney cells in serine free medium assessed as 13C-labeling of 3-PG at 0.1 to 20 uM preincubated for 1 hr followed by 13C6 labelled glucose addition and measured after 2 hrs by LC/MS analysis; type: ADME, cell-based; in short: as §2
in vitro = details: PAMPA, pH 5

Isocitrate dehydrogenase [NADP] cytoplasmic, sequence (O75874 whole entry): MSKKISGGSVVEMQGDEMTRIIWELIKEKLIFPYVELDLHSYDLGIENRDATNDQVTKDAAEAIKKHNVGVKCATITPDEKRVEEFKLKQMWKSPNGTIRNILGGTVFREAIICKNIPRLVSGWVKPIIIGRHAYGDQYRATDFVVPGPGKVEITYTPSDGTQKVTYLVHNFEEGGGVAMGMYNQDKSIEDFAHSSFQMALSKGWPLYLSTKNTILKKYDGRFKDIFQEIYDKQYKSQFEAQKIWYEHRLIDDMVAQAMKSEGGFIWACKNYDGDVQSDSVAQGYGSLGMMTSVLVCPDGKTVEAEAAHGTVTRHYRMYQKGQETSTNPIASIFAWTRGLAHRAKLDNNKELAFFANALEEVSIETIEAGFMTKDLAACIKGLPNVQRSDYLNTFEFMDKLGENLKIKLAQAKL

Structure (SMILES): COc1cc2c(cc1Cl)cc(C(=O)NC(CN)c1ccc(C(=O)O)cc1)n2C (stereo not given)
IC50 [1]: 23400 nM

Structure (SMILES): Cn1c(C(=O)NC2(c3ccc(C(=O)O)cc3)COC2)cc2c(Cl)c(Cl)ccc21
inhibition [2]: 40% | Activity [3]: Non-Toxic | Activity [4]: Non-Toxic | inhibition [5]: Active | inhibition [6]: 100% | inhibition [7]: Dose-dependent effect

Structure (SMILES): CC(=O)OC(C)OC(=O)C(c1ccc(C2(NC(=O)c3cc4c(Cl)c(Cl)ccc4n3C)COC2)cc1)c1cccnc1 (stereo not given)
IC50 [1]: 1460 nM | Activity [8]: Non-Toxic | inhibition [9]: < 100% | inhibition [10]: 40% | Activity [11]: Non-Toxic | Activity (Homo sapiens): Active

Structure (SMILES): C#CSc1c(NC(=O)c2ccco2)sc(C(=O)OCC)c1C
IC50 [12]: 33000 nM

inhibition [13]: Active | inhibition [14]: Active | IC50 [15]: > 10000 nM | IC50 [16]: > 10000 nM | inhibition [17]: inactive | IC50 [18]: > 10000 nM
Structure (SMILES): O=C1NC[C@@H](COc2cc3[nH]c(C(=O)N[C@H](CO)c4ccc(C(=O)O)cc4)cc3cc2Cl)O1
Activity [3]: Non-Toxic

IC50 [1]: 990 nM
Structure (SMILES): Cn1c(C(=O)NC2(c3ccc([C@H](O)c4cccnc4)cc3)COC2)cc2c(Cl)c(Cl)ccc21

Structure (SMILES): COc1cc2c(cc1Cl)cc(C(=O)N[C@H](C)c1ccc(C(=O)O)cc1)n2C
logD [19]: 1.67 | IC50 [1]: 235 nM | Papp [20]: 1.4 ×10⁻⁶ cm/s | Ratio [21]: 1.3

Structure (SMILES): COc1cc2c(cc1Cl)cc(C(=O)NC(CO)c1ccc(C(=O)O)cc1)n2C (stereo not given)
IC50 [1]: 235 nM

Structure (SMILES): Cn1c(C(=O)NC2(c3ccc(CC(=O)NS(C)(=O)=O)cc3)COC2)cc2c(Cl)c(Cl)ccc21
IC50 [22]: 439 nM

Structure (SMILES): Cn1c(C(=O)NC2(c3ccc(C(CC(=O)O)c4cccnc4)cc3)COC2)cc2c(Cl)c(Cl)ccc21 (stereo not given)
IC50 [22]: 25 nM

IC50 [1]: 370 nM | IC50 [15]: > 10000 nM | IC50 [16]: > 10000 nM | IC50 [18]: > 10000 nM
Structure (SMILES): Cn1c(C(=O)NC2(c3ccc([C@@H](O)c4cccnc4)cc3)COC2)cc2c(Cl)c(Cl)ccc21

Structure (SMILES): CONC(=O)Cc1ccc(C2(NC(=O)c3cc4c(Cl)c(Cl)ccc4n3C)COC2)cc1
IC50 [1]: 287 nM

Structure (SMILES): Cn1c(C(=O)NC2(c3ccc(CO)cc3)COC2)cc2c(Cl)c(Cl)ccc21
IC50 [1]: 1580 nM

Structure (SMILES): Cn1c(C(=O)NC2(c3ccc(C(C(=O)O)c4cccnc4)cc3)COC2)cc2c(Cl)c(Cl)ccc21 (racemic)
inhibition [2]: 90% | IC50 [15]: > 10000 nM | Activity [23]: Non-Toxic | Activity [24]: Non-Toxic | IC50 [18]: > 10000 nM | Activity (Homo sapiens): Active

Structure (SMILES): Cn1c(C(=O)NC2(c3ccc(CC(=O)O)c(F)c3)COC2)cc2c(Cl)c(Cl)ccc21
IC50 [22]: 34 nM

Structure (SMILES): Cn1c(CNC2(c3ccc(C(=O)O)cc3)COC2)cc2c(Cl)c(Cl)ccc21
IC50 [1]: 209000 nM

Structure (SMILES): CCOC(=O)C(c1ccc(C2(NC(=O)c3cc4c(Cl)c(Cl)ccc4n3C)COC2)cc1)c1cccnc1 (stereo not given)
inhibition [2]: 70% | IC50 [1]: 1330 nM | Activity [8]: Non-Toxic | Activity [11]: Non-Toxic

Structure (SMILES): Cn1c(C(=O)NC2(c3ccc(C(=O)O)nc3)COC2)cc2c(Cl)c(Cl)ccc21
IC50 [1]: 22000 nM

Structure (SMILES): Cn1c(C(=O)NC2(c3ccc(C(=O)O)c(F)c3)COC2)cc2c(Cl)c(Cl)ccc21
Papp at 10 µM (in vitro): 15.2 ×10⁻⁶ cm/s | IC50 [22]: 37 nM
